Active and inactive are the calls of the source. No cut-off for these calls is given here.
Key:
A2780 [1] = test: Cytotoxicity against human topotecan-resistant A2780 cells after 72 hrs; assay type: functional, cell-based; conditions: A2780, 72 h
PANC-1 = test: Cytotoxicity against human PANC1 cells expressing mdr1, mrp1, mrp2, lrp genes after 72 hrs; assay type: functional, cell-based; conditions: PANC-1, 72 h
Mus musculus = test: Toxicity in SCID mouse xenografted with human DLD1 cells assessed as decrease in body weight at 20 mg/kg, iv administered on day 5, 8, 11 post tumor implantation; assay type: organism-based, DLD-1; design: dose 20 mg/kg, route intravenous; conditions: in vivo
DLD-1 [2] = test: Antitumor activity against human DLD1 cells expressing P-glycoprotein xenografted in SCID mouse assessed as tumor growth delay at 20 mg/kg, iv administered on day 5, 8, 11 post tumor implantation; assay type: functional
Summary of the method: (§1)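 SCID mice carrying subcutaneous Pgp+ DLD-1 human colon tumours were dosed i.v. q3d×3 on days 5, 8 and 11 after implant, in Tween/EtOH vehicle, with vehicle and untreated control groups. Growth delay was compared with controls by Cox-Mantel test. Cures were mice with no palpable tumour on day 167. Toxicity was counted as death or more than 20% body-weight loss.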

[3] = Cytotoxicity against P-glycoprotein deficient wild type human LCC-6 cells after 72 hrs; assay type: functional, cell-based; conditions: LCC-6, 72 h
DLD-1 [4] = test: Antitumor activity against human DLD1 cells expressing P-glycoprotein xenografted in SCID mouse assessed as no palpable tumors at 20 mg/kg, iv administered on day 5, 8, 11 post tumor implantation measured on day 167; assay type: functional, organism-based; design: dose 20 mg/kg; summary of the method: as §1
NCI-H460 = test: Cytotoxicity against human H460 cells after 72 hrs; assay type: functional, cell-based; conditions: NCI-H460, 72 h
[5] = Cytotoxicity against human LCC-6 cells expressing P-glycoprotein after 72 hrs; assay type: functional, cell-based; conditions: LCC-6, 72 h
[6] = Cytotoxicity against human paclitaxel and cyclosporine-resistant A2780TC3 cells overexpressing class 3 beta-tubulin after 72 hrs; assay type: functional, cell-based; conditions: A2780TC3, 72 h
A2780 [7] = test: Cytotoxicity against human wild type A2780 cells after 72 hrs; assay type: functional, cell-based; conditions: A2780, 72 h
A2780 [8] = test: Cytotoxicity against human cisplatin-resistant A2780 cells after 72 hrs; assay type: functional, cell-based; conditions: A2780, 72 h
MCF7 [9] = test: Cytotoxicity against human MCF7 cells expressing P-glycoprotein after 72 hrs; assay type: functional, cell-based; conditions: MCF7, 72 h
HT-29 = test: Cytotoxicity against human HT-29 cells after 72 hrs; assay type: functional, cell-based; conditions: HT-29, 72 h
MCF7 [10] = test: Resistance factor, ratio of IC50 for human MCF7 cells expressing P-glycoprotein to IC50 for P-glycoprotein deficient wild type human MCF7 cells; assay type: functional
MCF7 [11] = test: Cytotoxicity against P-glycoprotein deficient wild type human MCF7 cells after 72 hrs; assay type: functional, cell-based; conditions: MCF7, 72 h
A2780 [12] = test: Resistance factor, ratio of IC50 for paclitaxel and cyclosporine-resistant human A2780TC3 cells overexpressing class 3 beta-tubulin to IC50 for wild type human A2780 cells; assay type: functional
[13] = Cytotoxicity against human A2780/ADR cells after 72 hrs; assay type: functional, cell-based
[14] = Activity ratio of compound IC50 to paclitaxel IC50 for paclitaxel and cyclosporine-resistant human A2780TC3 cells overexpressing class 3 beta-tubulin; assay type: functional
[15] = Cytotoxicity against human paclitaxel and cyclosporine-resistant A2780TC1 cells overexpressing class 3 beta-tubulin after 72 hrs; assay type: functional, cell-based; conditions: A2780TC1, 72 h
[16] = Cytotoxicity against multidrug-resistant human NCI/ADR cells after 72 hrs; assay type: functional, cell-based; conditions: NCI/ADR-RES
[17] = Induction of tubulin polymerization at 10 uM in absence of GTP
[18] = Induction of tubulin polymerization at 10 uM in presence of Ca2+
MCF7 [19] = test: Resistance factor, ratio of IC50 for P-glycoprotein deficient wild type human MCF7 cells to IC50 for multidrug-resistant human NCI/ADR cells; assay type: functional
[20] = Resistance factor, ratio of IC50 for human LCC-6 cells expressing P-glycoprotein to IC50 for P-glycoprotein deficient wild type human LCC-6 cells; assay type: functional; design: reference not given here

Structure (SMILES)	IC50 (PANC-1) [nM]	IC50 [3] [nM]	IC50 [5] [nM]	IC50 (A2780 [7]) [nM]	IC50 (HT-29) [nM]	IC50 (MCF7 [11]) [nM]	IC50 [16] [nM]	further results
CC(=O)O[C@H]1C(=O)[C@@]2(C)[C@H]([C@H](OC(=O)c3ccccc3)[C@]3(O)C[C@H](OC(=O)[C@H](O)[C@@H](NC(=O)c4ccccc4)c4ccccc4)C(C)=C1C3(C)C)[C@]1(OC(C)=O)CO[C@@H]1C[C@@H]2O [PACLITAXEL]	25.7	2.45	110	1.7				IC50 (A2780 [1]): 7.2 nM; Activity (Mus musculus): Non-toxic; Activity (DLD-1 [2]): 8 days; Activity (DLD-1 [4]): inactive; IC50 (NCI-H460): 4.9 nM; IC50 [6]: 17800 nM; IC50 (A2780 [8]): 2.2 nM
CC(=O)O[C@@]12CO[C@@H]1C[C@H](O)[C@@]1(C)C(=O)[C@H](OC(=O)N(C)C)C3=C(C)[C@@H](OC(=O)[C@H](O)[C@H](C=C(F)F)NC(=O)OC(C)(C)C)C[C@@](O)([C@@H](OC(=O)c4ccccc4)[C@H]21)C3(C)C	1.58				0.46	0.13		IC50 (MCF7 [9]): 4.3 nM; Ratio (MCF7 [10]): 33
CC(=O)O[C@@]1([C@@H]2/C(C)=C(/O)C(=O)C3=C(C)[C@@H](OC(=O)[C@H](O)[C@H](CC(C)C)NC(=O)OC(C)(C)C)C[C@@](O)([C@H]2OC(=O)c2cccc(F)c2)C3(C)C)CO[C@H]1CCO				11.1				IC50 (A2780 [1]): 12.8 nM; Ratio IC50 (A2780 [12]): 41; IC50 [13]: 3730 nM; IC50 [6]: 460 nM; Ratio IC50 [14]: 39; IC50 (A2780 [8]): 11.8 nM; IC50 [15]: 1500 nM
CCC(=O)O[C@H]1C(=O)[C@@]2(C)[C@H]([C@H](OC(=O)c3ccccc3)[C@]3(O)C[C@H](OC(=O)[C@H](O)[C@H](C=C(F)F)NC(=O)OC(C)(C)C)C(C)=C1C3(C)C)[C@]1(OC(C)=O)CO[C@@H]1C[C@@H]2O	0.65				0.34	0.12		IC50 (MCF7 [9]): 1.2 nM; Ratio (MCF7 [10]): 10
CC(=O)O[C@H]1C(=O)[C@@]2(C)[C@H]([C@H](OC(=O)c3ccccc3)[C@]3(O)[C@H]4OC/C=C/Cc5ccccc5C(=O)N[C@@H](c5ccccc5)[C@@H](O)C(=O)O[C@@H]4C(C)=C1C3(C)C)[C@]1(OC(C)=O)CO[C@@H]1C[C@@H]2O		12.2	300	114	29.2	12.3	592	
CC(=O)O[C@H]1C(=O)[C@@]2(C)[C@H]([C@H](OC(=O)c3ccccc3)[C@]3(O)[C@H]4OCC/C=C/c5ccccc5C(=O)N[C@@H](c5ccccc5)[C@@H](O)C(=O)O[C@@H]4C(C)=C1C3(C)C)[C@]1(OC(C)=O)CO[C@@H]1C[C@@H]2O		2.09	129	31	17	3.49	183	inhibition [17]: Active; inhibition [18]: Active
CC(=O)O[C@H]1C(=O)[C@@]2(C)[C@H]([C@H](OC(=O)c3ccccc3)[C@]3(O)[C@H]4OC/C=C\OCc5ccccc5C(=O)N[C@@H](c5ccccc5)[C@@H](O)C(=O)O[C@@H]4C(C)=C1C3(C)C)[C@]1(OC(C)=O)CO[C@@H]1C[C@@H]2O		348	1920	198	62	196	1140	
CC(=O)O[C@@]1([C@@H]2/C(C)=C(/O)C(=O)C3=C(C)[C@@H](OC(=O)[C@H](O)[C@H](C=C(C)C)NC(=O)OC(C)(C)C)C[C@@](O)([C@H]2OC(=O)c2cccc(F)c2)C3(C)C)CO[C@@H]1CCO				6.1				IC50 (A2780 [1]): 6.9 nM; IC50 [13]: 2220 nM; IC50 [6]: 745 nM; IC50 (A2780 [8]): 4.9 nM; IC50 [15]: 4450 nM
CC(=O)O[C@@]12CO[C@@H]1C[C@H](O)[C@@]1(C)C(=O)[C@H](OC(=O)C3CC3)C3=C(C)[C@@H](OC(=O)[C@H](O)[C@H](C=C(F)F)NC(=O)OC(C)(C)C)C[C@@](O)([C@@H](OC(=O)c4ccccc4)[C@H]21)C3(C)C	5.85				0.85	0.12		IC50 (MCF7 [9]): 6 nM; Ratio (MCF7 [10]): 50
COC(=O)O[C@H]1C(=O)[C@@]2(C)[C@H]([C@H](OC(=O)c3cccc(OC)c3)[C@]3(O)C[C@H](OC(=O)[C@H](O)[C@H](C=C(C)C)NC(=O)OC(C)(C)C)C(C)=C1C3(C)C)[C@]1(OC(C)=O)CO[C@@H]1C[C@@H]2O		0.6						Ratio (MCF7 [19]): 3.5; Ratio [20]: 2.7
CCC(=O)O[C@H]1C(=O)[C@@]2(C)[C@H]([C@H](OC(=O)c3ccccc3)[C@]3(O)C[C@H](OC(=O)[C@H](O)[C@H](CC(C)C)NC(=O)OC4CCCCC4)C(C)=C1C3(C)C)[C@]1(OC(C)=O)CO[C@@H]1C[C@@H]2O		4.8						Ratio (MCF7 [19]): 10; Ratio [20]: 3.8
CC(=O)O[C@H]1C(=O)[C@@]2(C)[C@H]([C@H](OC(=O)c3ccccc3)[C@]3(O)C[C@H](OC(=O)[C@H](O)[C@H](C=C(F)F)NC(=O)OC(C)(C)C)C(C)=C1C3(C)C)[C@]1(OC(C)=O)CO[C@@H]1C[C@@H]2O	1.19				0.41	0.099		IC50 (MCF7 [9]): 0.95 nM; Ratio (MCF7 [10]): 9.6
CC(=O)O[C@H]1C(=O)[C@@]2(C)[C@H]([C@H](OC(=O)c3ccccc3)[C@]3(O)[C@H]4OC/C=C/OCc5ccccc5C(=O)N[C@@H](c5ccccc5)[C@@H](O)C(=O)O[C@@H]4C(C)=C1C3(C)C)[C@]1(OC(C)=O)CO[C@@H]1C[C@@H]2O		2070	2280	1480	523	1650	10000	
CC(=O)O[C@H]1C(=O)[C@@]2(C)[C@H]([C@H](OC(=O)c3ccccc3)[C@]3(O)[C@H]4OC/C=C/Cc5ccccc5C(=O)N[C@@H](C=C(C)C)[C@@H](O)C(=O)O[C@@H]4C(C)=C1C3(C)C)[C@]1(OC(C)=O)CO[C@@H]1C[C@@H]2O		130	618			398	1000	
CCC(=O)O[C@H]1C(=O)[C@@]2(C)[C@H]([C@H](OC(=O)c3cccc(OC)c3)[C@]3(O)C[C@H](OC(=O)[C@H](O)[C@H](C=C(C)C)NC(=O)OC4CCCCC4)C(C)=C1C3(C)C)[C@]1(OC(C)=O)CO[C@@H]1C[C@@H]2O		1.23						Ratio (MCF7 [19]): 9.7; Ratio [20]: 12
CC(=O)O[C@@]1(C2/C(C)=C(/O)C(=O)C3=C(C)[C@@H](OC(=O)[C@H](O)[C@H](CC(C)C)NC(=O)OC(C)(C)C)C[C@@](O)([C@H]2OC(=O)c2ccccc2)C3(C)C)CO[C@@H]1CCO (some centres not stated)				17.4				IC50 (A2780 [1]): 27.5 nM; Ratio IC50 (A2780 [12]): 129; IC50 [13]: 2620 nM; IC50 [6]: 2240 nM; Ratio IC50 [14]: 8; IC50 (A2780 [8]): 16.8 nM; IC50 [15]: 2060 nM

Source: ChEMBL document CHEMBL1152321, “Recent advances in the chemistry and biology of new generation taxoids” (J Nat Prod, 2009)
